Results reported in PMC3701955 (Bioorganic & medicinal chemistry, 2012).
Read-outs that look alike come from different tables or passages of the source.

Experiments:
[1] = type: in vivo; conditions: female Sprague–Dawley rats, iv; for Biodistribution of radioactivity in brain region, Amygdala / Biodistribution of radioactivity in brain region, Basal Hypothalamus / Biodistribution of radioactivity in brain region, Cerebellum / Biodistribution of radioactivity in brain region, Remaining Brain / Biodistribution of radioactivity, Blood / Biodistribution of radioactivity, Heart / Biodistribution of radioactivity, Kidney / Biodistribution of radioactivity, Liver / Biodistribution of radioactivity, Lung / Biodistribution of radioactivity, Muscle / Biodistribution of radioactivity, Uterus / Biodistribution of radioactivity in brain region, Dorsal Striatum / Biodistribution of radioactivity, Brain: mean ± SD; for Biodistribution of radioactivity, Brain: total brain
OTR and V1aR = assay: Receptor autoradiography with the radioligand on prairie vole brain slices; type: binding; conditions: 70 pM radioligand
In short: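 Prairie vole brains were cut at 20 μm from prefrontal cortex through nucleus accumbens and ventral pallidum, stored at −80 °C, and thawed. Sections were dipped in 0.1% paraformaldehyde/PBS pH 7.4 and rinsed in 50 mM Tris pH 7.4. They were incubated 1 h with 70 pM radioiodinated test compound without competitor, then washed in 50 mM Tris + 2% MgCl2 pH 7.4, air-dried, and exposed to film 72 h. Six animals per study.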

OTR of the CNS = target: T1, OTR of the CNS (Rattus norvegicus, UniProt P70536); assay: PET imaging of the brain using a rat model; type: in vivo, Sprague–Dawley rats; conditions: rats, 90 min ([18F]3) or 45 min ([11C]4) scan
T1 sequence (P70536 1-388): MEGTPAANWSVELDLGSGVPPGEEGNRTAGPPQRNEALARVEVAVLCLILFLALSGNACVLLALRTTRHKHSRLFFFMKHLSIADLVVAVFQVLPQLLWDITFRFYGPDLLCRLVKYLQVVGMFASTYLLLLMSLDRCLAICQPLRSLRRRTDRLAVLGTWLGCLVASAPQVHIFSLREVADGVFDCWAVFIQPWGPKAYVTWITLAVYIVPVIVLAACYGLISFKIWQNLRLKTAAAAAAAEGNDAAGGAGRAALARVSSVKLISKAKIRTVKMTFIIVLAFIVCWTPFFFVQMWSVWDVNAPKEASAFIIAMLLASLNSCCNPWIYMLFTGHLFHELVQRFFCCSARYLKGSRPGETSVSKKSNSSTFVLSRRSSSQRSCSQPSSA

## CS(=O)(=O)N1CCC(Oc2ccc(CC(=O)N3CCC(N4C(=O)CCc5ccccc54)CC3)c(OC/C=C/[125I])c2)CC1 [[^125I]1, (E)-1-(1-(2-(2-(3-[125I]Iodoallyloxy)-4-(1-(methylsulfonyl)piperidin-4-yloxy)phenyl)acetyl)piperidin-4-yl)-3,4-dihy droquinolin-2(1H)-one]
[1]
  in vivo stability of the radiolabel (thyroid / bone uptake over time): broken down readily in vivo at the iodine position
[1]; 15 min
  Biodistribution of radioactivity in brain region, Amygdala: 0.09 ± 0.02 %ID/g
  Biodistribution of radioactivity in brain region, Basal Hypothalamus: 0.08 ± 0.01 %ID/g
  Biodistribution of radioactivity in brain region, Cerebellum: 0.08 ± 0.01 %ID/g
  Biodistribution of radioactivity in brain region, Remaining Brain: 0.07 ± 0.01 %ID/g
  Biodistribution of radioactivity, Blood: 0.58 ± 0.51 %ID/g
  Biodistribution of radioactivity, Heart: 0.82 ± 0.70 %ID/g
  Biodistribution of radioactivity, Kidney: 0.96 ± 0.84 %ID/g
  Biodistribution of radioactivity, Liver: 5.67 ± 5.08 %ID/g
  Biodistribution of radioactivity, Lung: 1.86 ± 1.60 %ID/g
  Biodistribution of radioactivity, Muscle: 0.28 ± 0.24 %ID/g
  Biodistribution of radioactivity, Uterus: 0.43 ± 0.38 %ID/g
[1]; 30 min
  Biodistribution of radioactivity in brain region, Amygdala: 0.07 ± 0.03 %ID/g
  Biodistribution of radioactivity in brain region, Basal Hypothalamus: 0.06 ± 0.01 %ID/g
  Biodistribution of radioactivity, Blood: 0.58 ± 0.07 %ID/g
  Biodistribution of radioactivity, Heart: 0.61 ± 0.18 %ID/g
  Biodistribution of radioactivity, Kidney: 0.75 ± 0.07 %ID/g
  Biodistribution of radioactivity, Liver: 3.90 ± 0.15 %ID/g
  Biodistribution of radioactivity, Lung: 1.41 ± 0.72 %ID/g
  Biodistribution of radioactivity, Muscle: 0.26 ± 0.02 %ID/g
  Biodistribution of radioactivity, Uterus: 0.41 ± 0.07 %ID/g
[1]; 60 min
  Biodistribution of radioactivity in brain region, Amygdala: 0.09 ± 0.02 %ID/g
  Biodistribution of radioactivity in brain region, Basal Hypothalamus: 0.06 ± 0.01 %ID/g
  Biodistribution of radioactivity in brain region, Dorsal Striatum: 0.04 ± 0.01 %ID/g
  Biodistribution of radioactivity, Blood: 0.55 ± 0.27 %ID/g
  Biodistribution of radioactivity, Heart: 0.54 ± 0.28 %ID/g
  Biodistribution of radioactivity, Kidney: 0.69 ± 0.30 %ID/g
  Biodistribution of radioactivity, Liver: 3.09 ± 1.34 %ID/g
  Biodistribution of radioactivity, Lung: 1.45 ± 1.04 %ID/g
  Biodistribution of radioactivity, Muscle: 0.23 ± 0.11 %ID/g
  Biodistribution of radioactivity, Uterus: 0.45 ± 0.23 %ID/g
  Biodistribution of radioactivity, Brain: 0.04 ± 0.02 %ID/g
[1]; 120 min
  Biodistribution of radioactivity in brain region, Amygdala: 0.06 ± 0.01 %ID/g
  Biodistribution of radioactivity in brain region, Cerebellum: 0.03 ± 0.01 %ID/g
  Biodistribution of radioactivity in brain region, Dorsal Striatum: 0.03 ± 0.01 %ID/g
  Biodistribution of radioactivity in brain region, Remaining Brain: 0.03 ± 0.01 %ID/g
  Biodistribution of radioactivity, Blood: 0.38 ± 0.14 %ID/g
  Biodistribution of radioactivity, Heart: 0.38 ± 0.06 %ID/g
  Biodistribution of radioactivity, Kidney: 0.42 ± 0.10 %ID/g
  Biodistribution of radioactivity, Liver: 1.81 ± 0.30 %ID/g
  Biodistribution of radioactivity, Muscle: 0.14 ± 0.03 %ID/g
  Biodistribution of radioactivity, Uterus: 0.30 ± 0.10 %ID/g
  Biodistribution of radioactivity, Brain: 0.02 ± 0.01 %ID/g
OTR and V1aR
  autoradiographic binding to brain regions: bind to receptors in the NAcc and VP

## 1-(4-(3,4-Dihydroquinolin-1(2H)-yl)piperidin-1-yl)-2-(2-(2-[^18F]fluoroethoxy)-4-((1-(methylsulfonyl)piperidin-4-yl)oxy)phenyl)ethanone [[^18F]3]
[1]
  in vivo stability of the radiolabel (thyroid / bone uptake over time): appeared to remain intact
[1]; 15 min
  Biodistribution of radioactivity, Liver: 1.81 ± 0.36 %ID/g
[1]; 30 min
  Biodistribution of radioactivity, Liver: 1.41 ± 0.17 %ID/g
[1]; 60 min
  Biodistribution of radioactivity, Liver: 0.98 ± 0.44 %ID/g
[1]; 120 min
  Biodistribution of radioactivity, Liver: 1.18 ± 0.18 %ID/g
OTR of the CNS
  viability for in vivo PET imaging of brain OTR: not viable for in vivo PET imaging of the OTR of the CNS

## CS(=O)(=O)N1CCC(Oc2ccc(CC(=O)N3CCC(N4C(=O)CCc5ccccc54)CC3)c(OC/C=C\[125I])c2)CC1 [[^125I]2, (Z)-1-(1-(2-(2-(3-[125I] Iodoallyloxy)-4-(1-(methylsulfonyl)piperidin-4-yloxy)phenyl)acetyl)piperidin-4-yl)-3,4-dihydroquinolin-2(1H)-one]
[1]
  in vivo stability of the radiolabel (thyroid / bone uptake over time): broken down readily in vivo at the iodine position
[1]; 15 min
  Biodistribution of radioactivity in brain region, Amygdala: 0.06 ± 0.01 %ID/g
  Biodistribution of radioactivity in brain region, Basal Hypothalamus: 0.04 ± 0.01 %ID/g
  Biodistribution of radioactivity in brain region, Cerebellum: 0.03 ± 0.01 %ID/g
  Biodistribution of radioactivity in brain region, Dorsal Striatum: 0.03 ± 0.01 %ID/g
  Biodistribution of radioactivity in brain region, Remaining Brain: 0.03 ± 0.01 %ID/g
  Biodistribution of radioactivity, Blood: 0.22 ± 0.14 %ID/g
  Biodistribution of radioactivity, Heart: 0.51 ± 0.41 %ID/g
  Biodistribution of radioactivity, Kidney: 0.38 ± 0.20 %ID/g
  Biodistribution of radioactivity, Liver: 2.12 ± 1.73 %ID/g
  Biodistribution of radioactivity, Lung: 1.79 ± 1.78 %ID/g
  Biodistribution of radioactivity, Muscle: 0.10 ± 0.09 %ID/g
  Biodistribution of radioactivity, Uterus: 0.22 ± 0.16 %ID/g
  Biodistribution of radioactivity, Brain: 0.02 ± 0.01 %ID/g
[1]; 30 min
  Biodistribution of radioactivity in brain region, Amygdala: 0.08 ± 0.06 %ID/g
  Biodistribution of radioactivity in brain region, Basal Hypothalamus: 0.03 ± 0.01 %ID/g
  Biodistribution of radioactivity in brain region, Cerebellum: 0.03 ± 0.01 %ID/g
  Biodistribution of radioactivity in brain region, Dorsal Striatum: 0.03 ± 0.01 %ID/g
  Biodistribution of radioactivity in brain region, Remaining Brain: 0.02 ± 0.01 %ID/g
  Biodistribution of radioactivity, Blood: 0.23 ± 0.23 %ID/g
  Biodistribution of radioactivity, Heart: 0.39 ± 0.38 %ID/g
  Biodistribution of radioactivity, Kidney: 0.31 ± 0.27 %ID/g
  Biodistribution of radioactivity, Liver: 1.91 ± 1.88 %ID/g
  Biodistribution of radioactivity, Lung: 1.02 ± 1.13 %ID/g
  Biodistribution of radioactivity, Muscle: 0.09 ± 0.08 %ID/g
  Biodistribution of radioactivity, Uterus: 0.16 ± 0.16 %ID/g
  Biodistribution of radioactivity, Brain: 0.02 ± 0.01 %ID/g
[1]; 60 min
  Biodistribution of radioactivity in brain region, Amygdala: 0.06 ± 0.01 %ID/g
  Biodistribution of radioactivity in brain region, Basal Hypothalamus: 0.03 ± 0.01 %ID/g
  Biodistribution of radioactivity in brain region, Cerebellum: 0.03 ± 0.01 %ID/g
  Biodistribution of radioactivity in brain region, Dorsal Striatum: 0.02 ± 0.01 %ID/g
  Biodistribution of radioactivity in brain region, Remaining Brain: 0.02 ± 0.01 %ID/g
  Biodistribution of radioactivity, Heart: 0.39 ± 0.12 %ID/g
  Biodistribution of radioactivity, Kidney: 0.46 ± 0.04 %ID/g
  Biodistribution of radioactivity, Liver: 3.01 ± 0.50 %ID/g
  Biodistribution of radioactivity, Lung: 0.66 ± 0.32 %ID/g
  Biodistribution of radioactivity, Muscle: 0.15 ± 0.03 %ID/g
  Biodistribution of radioactivity, Uterus: 0.31 ± 0.08 %ID/g
  Biodistribution of radioactivity, Brain: 0.02 ± 0.01 %ID/g
[1]; 120 min
  Biodistribution of radioactivity in brain region, Basal Hypothalamus: 0.04 ± 0.01 %ID/g
  Biodistribution of radioactivity in brain region, Cerebellum: 0.03 ± 0.01 %ID/g
  Biodistribution of radioactivity in brain region, Dorsal Striatum: 0.02 ± 0.01 %ID/g
  Biodistribution of radioactivity in brain region, Remaining Brain: 0.02 ± 0.01 %ID/g
  Biodistribution of radioactivity, Blood: 0.31 ± 0.17 %ID/g
  Biodistribution of radioactivity, Kidney: 0.29 ± 0.15 %ID/g
  Biodistribution of radioactivity, Liver: 1.91 ± 1.02 %ID/g
  Biodistribution of radioactivity, Lung: 0.41 ± 0.27 %ID/g
  Biodistribution of radioactivity, Muscle: 0.10 ± 0.05 %ID/g
  Biodistribution of radioactivity, Uterus: 0.22 ± 0.13 %ID/g
  Biodistribution of radioactivity, Brain: 0.02 ± 0.01 %ID/g
OTR and V1aR
  autoradiographic binding to brain regions: bind to receptors in the NAcc and VP

## CS(=O)(=O)N1CCC(Oc2ccc(CC(=O)N3CCC(N4C(=O)CCc5ccccc54)CC3)c(O[11CH3])c2)CC1 [[^11C]4, 1-(1-(2-(2-[^11C]methoxy-4-((1-(methylsulfonyl)piperidin-4-yl)oxy)phenyl)acetyl)piperidin-4-yl)-3,4-dihydroquin olin-2(1H)-one]
OTR of the CNS
  viability for in vivo PET imaging of brain OTR: not viable for in vivo PET imaging of the OTR of the CNS
